ABHD5 PLIN5 PPI = blocks binding of human ABHD5 to perilipin-5; Split G. princeps luciferase complementation, luminescence, 4 h; inhibition, % at 4 µM; 360,000 compounds, 0.78% hits; AID 602281;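 active = inhibition above the mean inhibition across every tested compound plus 3 SD, cut at about 22% in these data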;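 note: 0% = DMSO only wells and the 100% control is not disclosed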
NadD inh = NadD (S. aureus) enzyme inhibition; purified NadD enzyme, colorimetric absorbance read-out; inhibition, % at 20 µM; 360,000 compounds, 0.78% hits; AID 602399; in the data active = inhibition above about 26%
SENP1 FRET inh = inhibitors of human SENP1 SUMO protease catalytic domain; Q9P0U3; recombinant SENP1 catalytic domain, CyPet-SUMO1-YPet FRET cleavage; inhibition, % at 10 µM; 360,000 compounds, 0.21% hits;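 active = inhibition at least 30% at 10 µM, raw YFP signal under a set limit, fluorescence ratio 0.5 to 1.5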;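 note: 0% = enzyme with DMSO and 100% = no enzyme wells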
Target sequence (Q9P0U3 419-644 limits assumed): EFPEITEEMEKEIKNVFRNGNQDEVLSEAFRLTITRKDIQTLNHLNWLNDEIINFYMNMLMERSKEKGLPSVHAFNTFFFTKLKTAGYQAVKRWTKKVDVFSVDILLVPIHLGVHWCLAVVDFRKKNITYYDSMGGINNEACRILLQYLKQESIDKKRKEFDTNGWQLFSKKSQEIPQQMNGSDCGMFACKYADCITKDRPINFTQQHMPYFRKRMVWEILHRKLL
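Assay system: hSENP1 catalytic domain, recombinant. Amount: SENP1 enzyme, 20 pM final. Schedule: 50 min reaction, RT, dark. Technique: FRET, CFP and YFP emission. Control set: no-enzyme wells low, DMSO-plus-enzyme wells high control.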
B2AR ag = activates human beta-2 adrenergic receptor causing internalization. Am2.2-beta2AR cells, FAP receptor internalization, flow cytometry. response, % (no concentration beside the values). 340,000 compounds, 0.43% hits;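 active = response above a set limit, near 3 SD of response in nonfluorescent compounds, cut at about 42% in these data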
Target sequence (P07550 whole entry, looked up): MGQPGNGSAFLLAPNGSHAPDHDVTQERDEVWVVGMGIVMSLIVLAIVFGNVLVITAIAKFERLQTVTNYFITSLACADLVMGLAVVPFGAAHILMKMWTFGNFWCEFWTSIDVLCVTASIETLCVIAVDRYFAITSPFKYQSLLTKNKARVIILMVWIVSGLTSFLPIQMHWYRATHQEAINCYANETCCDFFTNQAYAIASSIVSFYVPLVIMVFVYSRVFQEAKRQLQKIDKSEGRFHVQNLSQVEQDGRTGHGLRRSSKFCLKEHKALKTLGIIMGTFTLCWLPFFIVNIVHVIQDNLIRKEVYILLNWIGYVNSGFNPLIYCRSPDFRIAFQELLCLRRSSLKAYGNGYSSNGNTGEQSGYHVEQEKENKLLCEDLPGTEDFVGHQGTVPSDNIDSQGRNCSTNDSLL
GRK2 inh = inhibitors of human GRK2 displacing RNA aptamer; P25098; bead flow cytometry, FAM-aptamer displacement from GRK2; 330,000 compounds, 0.59% hits; AID 488847; inhibition of aptamer binding, % at 10 µM;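 active = inhibition of aptamer binding above 40%, roughly 3 SD of noise, on plates passing a quality check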;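 note: median bead fluorescence of bound FAM aptamer so fluorescent compounds give negative values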
GRK2 inh confirm = human GRK2 inhibition confirmation, cherry pick 1. shares compounds with GRK2 inh. bead-bound GRK2, FAM-aptamer displacement, flow cytometry. aptamer displacement, % at 10 µM. 2,000 compounds, 4% hits;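 active = aptamer displacement above 40%, near three times the noise of non-fluorescent compounds, on plates passing quality checks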;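 note: negative values mostly reflect intrinsic compound fluorescence rather than true enhancement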
Aptamer quench = counter-screen for GRK2 aptamer inhibitors: fluorescent aptamer quenchers; fluorescence change (kMESF span), kMESF (no concentration beside the values); Fluorescent RNA aptamer beads, quenching, flow cytometry; active compounds read high; 110 tested, under 10 active; shares compounds with GRK2 inh; AID 504521;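 active = compounds whose bead fluorescence drops by more than 37 kMESF across the dose range, marking them as dye quenchers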
FAM quench CP1 = quenches fluorescent RNA aptamer, GRK2 hit artifact. shares compounds with GRK2 inh. Carboxyfluorescein RNA aptamer on beads, flow cytometry quenching; active compounds read low. fluorescence response (% of DMSO), % at 10 µM. 2,000 tested, under 10 active. AID 504580;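 active = compounds that quench the bead-bound fluorescent RNA probe, cutting fluorescence to under half of the solvent control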;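 note: counterscreen run without GRK2 so only probe quenching by compound is measured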
GRK2 confirm 2 = confirmation of human GRK2 inhibitors binding RNA aptamer site. inhibition of aptamer binding, % at 10 µM. 360 tested, under 10 active. shares compounds with GRK2 inh. bead-bound GRK2, FAM-aptamer displacement, flow cytometry. AID 504782;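 active = inhibition of aptamer binding above 40%, about triple the noise seen with nonglowing compounds, on plates passing quality control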;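 note: negative values mostly come from compounds that fluoresce themselves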
FAM quench SP = quenches fluorescent RNA aptamer, GRK2 hit artifact | fluorescence response vs DMSO, % at 10 µM | 360 tested, under 10 active | carboxyfluorescein RNA aptamer beads, flow cytometry quenching; active compounds read low | shares compounds with GRK2 inh | AID 588494;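 active = response vs DMSO under 50%, meaning signal dropped by over half, treated as fluorescence quencher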;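 note: labelled aptamer on streptavidin beads without GRK2 as a quench counter-screen; 100% = bead fluorescence of DMSO wells and lower means quenching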
FAM quench DR = quenches fluorescent RNA aptamer, GRK2 hit artifact; AID 588496; Bead-bound FAM RNA aptamer fluorescence quenching, flow cytometry; active compounds read low; fluorescence ratio to DMSO, % at 11.1 µM; 35 tested, under 10 active; shares compounds with GRK2 inh;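 active = compounds that dim the fluorescent label, raw bead signal shifting by over 33 units between lowest and highest dose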
Starred values were filed as active, the others as inactive; nt = no result given. Most compounds without a hit are left out; they make up all but 2.5% or so of the library.

SMILES	ABHD5 PLIN5 PPI	NadD inh	SENP1 FRET inh	B2AR ag	GRK2 inh	GRK2 inh confirm	FAM quench CP1	others
CCOc1ccc(-n2c(Cc3cc(=O)[nH]c(=O)[nH]3)nnc2SCC(=O)NC2CCCC2)cc1	3	-1	-12	2	5	nt	nt
COc1ccc(C2c3cc4c(cc3OC(N3CCOCC3)C2C)OCO4)c(OC)c1 (centres undefined)	0	2	2	7	nt	nt	nt
O=C(Cn1c(C(F)(F)F)nc2ccccc21)OCC(=O)c1c[nH]c2ccccc12	1	0	1	0	80*	nt	nt	GRK2 confirm 2=-43;FAM quench SP=102
CC(=O)NC1C(=O)N(CCN2CCOCC2)c2ccc(Cl)cc21 (centres undefined)	8	14	-4	-6	98*	-2	99
O=C(Nc1ccc(N2CCCC2)c(Cl)c1)c1cccnc1	5	14	-8	-2	60*	-14	37*
Cc1ccc(C(=S)N2CCCCCC2)cc1	-9	-3	-1	-1	1	nt	nt
Cc1csc(NC(=O)C2CCCCN2S(=O)(=O)c2ccccc2)n1 (centres undefined)	9	-1	1	4	95*	-2	102
Cc1ccc(NC(=O)CC2S/C(=N/N=C3/NC(=O)CS3)NC2=O)cc1 (centres undefined)	3	2	1	1	91*	3	99
C=CCn1c(SCC(=O)Nc2ccc(S(N)(=O)=O)cc2)nnc1-c1cnccn1	2	7	-2	2	0	nt	nt
COCCN1C(=O)c2oc3ccccc3c(=O)c2C1c1ccc(OC)c(OC)c1 (centres undefined)	8	4	3	-3	0	nt	nt
O=C(Nc1ccc2c(c1)OCO2)C1Cc2c(-c3ccc(Cl)cc3)ccnc2O1 (centres undefined)	10	-1	3	nt	nt	nt	nt
CC(C)/C=C1\CC/C(=C\c2ccc(N(C)C)cc2)C1=O	1	-3	-29	-13	14	nt	nt
CCCn1c(SC(C)C(=O)NCC2CCCO2)nc2sc3c(c2c1=O)CCC3 (centres undefined)	0	1	0	-7	1	nt	nt	GRK2 confirm 2=-8;FAM quench SP=98
COc1cc(/C=C2/C(=O)N(c3ccc(C)c(C)c3)N=C2C)cc([N+](=O)[O-])c1O	-16	-4	1	2	nt	nt	nt
CCNC(=S)N(CCO)Cc1cc2cc3c(cc2[nH]c1=O)OCO3	1	-3	2	-6	0	nt	nt
COc1ccc(C(=O)Nc2ccccc2NC(=O)c2ccco2)cc1OC	-6	-6	2	-4	44*	3	97
COc1cccc(CN2CCN(Cc3cccc(Br)c3)CC2)c1OC	1	-5	0	17	55*	1	98
Cc1ccc(Cn2c(SC3CCOC3=O)nc3ccccc3c2=O)cc1 (centres undefined)	3	-2	2	-2	43*	nt	nt	GRK2 confirm 2=-2;FAM quench SP=99
COc1ccc(-c2ccc3c(c2)S(=O)(=O)c2cccc(C(=O)NCc4cccc(OC(F)(F)F)c4)c2C3=O)cc1OC	-14	14	-31	-3	7	nt	nt
C#CCOCCOCCOCCNc1nc(N2CCN(C(=O)CCCCCCCCCCNC(=O)[C@H](CCCCN)n3cc(C)nn3)CC2)nc(N2CCN(C(=O)CCCCCCCCCCNC(=O)[C@H](CCCN=C(N)N)n3cc(C[C@@H](C)CC)nn3)CC2)n1	nt	nt	nt	nt	0	nt	nt
O=C(Nc1ccc(F)cc1)c1cc2cc(Cl)ccc2[nH]1	0	2	0	0	58*	nt	nt	GRK2 confirm 2=-25;FAM quench SP=100
CC1(C)Cc2c(c(N3CCOCC3)nc3sc4c(NCc5ccccc5)nnnc4c23)CS1	-3	22	-28	-3	2	nt	nt
Nc1cc(C(=O)OCC(=O)N2CCOCC2)ccc1Cl	5	-2	3	-1	58*	-1	99
O=C(NCc1cccnc1)C1CCCN(Cc2cnn(-c3ccccc3)c2-n2cccc2)C1 (centres undefined)	0	0	3	-6	0	-1	103
O=C(N/N=C/c1c(O)ccc2ccccc12)Nc1ccccc1	nt	nt	nt	3	43*	-2	99
SMILES	ABHD5 PLIN5 PPI	NadD inh	SENP1 FRET inh	B2AR ag	GRK2 inh	GRK2 inh confirm	FAM quench CP1	others
Cc1ccc([N+](=O)[O-])cc1NC(=S)NC(=O)c1cccs1	6	-3	0	7	62*	nt	nt	GRK2 confirm 2=5;FAM quench SP=99
Cc1ccc(NC(=O)CN2C(=O)N/C(=C/c3cccn3-c3ccc(C(=O)O)cc3)C2=O)cc1	20	14	-6	13	96*	86*	95	Aptamer quench=-0.9
COC(=O)[C@H](Cc1ccccc1)NC(=O)C1(OC(C)=O)CC(OC(C)=O)C(OC(C)=O)C(OC(C)=O)C1 (some centres undefined)	-11	-3	2	-1	63*	5	94
Cc1ccc(-c2csc3ncn(CC(=O)NCC(c4ccco4)N4CCCC4)c(=O)c23)cc1 (centres undefined)	-2	-6	-4	9	78*	-4	92
Cc1ccc(CCNC(=O)CCS(=O)(=O)c2ccc(Br)cc2)cc1	4	-4	1	2	3	0	100	Aptamer quench=9.3;FAM quench DR=102
CNC(=O)c1[nH]cnc1C(=O)Nc1ccc(F)cc1	3	0	2	3	89*	-3	142	Aptamer quench=9.5
COc1cc(C(=O)Nc2c(C(=O)O)[nH]c3ccc(C)cc23)cc(OC)c1OC	-9	-1	-1	29	88*	3	98
CC(=O)Nc1ccc(N(C(=O)c2ccco2)C(C(=O)NC2CCCC2)c2ccncc2)cc1 (centres undefined)	-6	-17	-1	2	2	nt	nt
CN(CC(=O)N1CCN(c2ccccn2)CC1)S(=O)(=O)c1ccc2ccccc2c1	-4	6	2	-2	2	nt	nt
O=C(COc1ccccc1)Nc1cccc(-c2ccc(N3CCOCC3)nn2)c1	5	-2	1	-2	0	1	94
Cc1cccc(C(=O)N2CCN(c3ccccn3)CC2)c1	-5	6	3	-11	75*	0	95
COc1ccccc1-c1nnc(SCC(=O)NC2CC2)n1C	-13	-5	2	-8	86*	3	96
Cc1nn(Cc2c(F)c(F)c(F)c(F)c2F)c(C)c1NC(=O)c1ccc(COc2ccccc2Cl)o1	-7	-4	1	-2	2	2	99

Source: PubChem BioAssay (several laboratories)
